Measured values: ChEMBL document CHEMBL3588824, “Bioactive Diterpenoids from the Leaves of Callicarpa macrophylla” (J Nat Prod, 2015)
The source made the active and inactive calls. No cut-off for these calls is given here.

Columns and labels:
PC-12 [1] = experiment: Stimulation of nerve growth factor-mediated neurite outgrowth in rat PC12 cells incubated for 96 hrs in presence of 20 ng/ml NGF by phase contrast microscopy; format: functional, cell-based
Outline: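 PC12 cells (DMEM, 5% FBS, 5% HS, 37 °C, 5% CO2) were detached with 1 mM EGTA/PBS for 15 min and seeded on poly-L-lysine at 3 × 10^4 cells/well. After 24 h they got test medium (1% FBS, 1% HS, 20 ng/mL NGF, graded compound levels) for 96 h. Cells were scored by phase contrast (neurite ≥ soma diameter) as % neurite-bearing; triplicates; EC50 by regression.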

PC-12 [2] = experiment: Stimulation of neurite outgrowth in rat PC12 cells incubated for 96 hrs in absence of 20 ng/ml NGF by phase contrast microscopy; format: functional, cell-based
[3] = Rattus norvegicus, PC-12, 96 h, read-out: EC50

`CC(C)c1ccc2c(c1)[C@H](O)C[C@H]1[C@](C)(C(=O)O)CCC[C@]21C` was tested, and the EC50 (PC-12 [1]; pc-12) was “Not Active” and the Activity (PC-12 [2]) was “inactive”.
`C=C[C@@]1(C)CC[C@H]2C(=CC[C@H]3[C@](C)(CO)CCC[C@]23C)[C@H]1O` gave an EC50 (PC-12 [1]; [3]) of 7.6 µM.
`C=C1CC[C@H]2C(C)(C)C(=O)CC[C@]2(C)[C@H]1CC/C(C)=C/C(=O)O` was tested, and the EC50 (PC-12 [1]; [3]) was 6 µM.
In the case of `CC(C)[C@@]12CC[C@@]3(CC[C@H]4[C@](C)(C(=O)O)CCC[C@]4(C)C3=O)[C@@H]1O2`, the EC50 (PC-12 [1]; [3]) is reported as greater than 30 µM.
In the case of `CC(C)[C@@]12C=C3[C@@H](O)C[C@@H]4[C@@](C)(C(=O)O)CCC[C@@]4(C)[C@]3(CC1)OO2`, the EC50 (PC-12 [1]; [3]) is reported as 10.6 µM.
With `CC1(C)C(=O)CC[C@]2(C)[C@@H]1CC[C@]13C[C@@H](CC[C@H]12)[C@](O)(CO)C3` the EC50 (PC-12 [1]; [3]) was 19.7 µM.
With `C=C[C@@]1(C)CC[C@H]2C(=CC[C@@H]3[C@]2(C)CCC[C@@]3(C)O)[C@H]1O` the EC50 (PC-12 [1]; pc-12) was “Not Active” and the Activity (PC-12 [2]) was “inactive”.
In the case of `C=C[C@@]1(C)CCC2=C(C1)[C@H](OC)C[C@H]1[C@](C)(C(=O)O)CCC[C@]21C`, the EC50 (PC-12 [1]; pc-12) is reported as “Not Active” and the Activity (PC-12 [2]) is reported as “inactive”.
For `C=C(C)c1ccc2c(c1)CC[C@H]1[C@](C)(C(=O)O)CCC[C@]21C`, the EC50 (PC-12 [1]; [3]) was greater than 30 µM.
In the case of `CC(C)c1ccc2c(c1)C(=O)C[C@H]1[C@](C)(C(=O)O)CCC[C@]21C`, the EC50 (PC-12 [1]; pc-12) is reported as “Not Active” and the Activity (PC-12 [2]) is reported as “inactive”.
`C=C[C@@]1(C)CC[C@H]2C(=CC[C@@H]3[C@]2(C)CCC[C@@]3(C)C(=O)O)[C@H]1O` gave an EC50 (PC-12 [1]; [3]) of 16 µM.
For `C=C[C@@]1(C)CCC2=C(C1)[C@H](OC)C[C@H]1[C@](C)(CO)CCC[C@]21C`, the EC50 (PC-12 [1]; pc-12) was “Not Active” and the Activity (PC-12 [2]) was “inactive”.
`CC(C)[C@]12CC[C@@]34O[C@@]3(CC[C@H]3[C@](C)(C(=O)O)CCC[C@@]34C)[C@H]1O2` was tested, and the EC50 (PC-12 [1]; pc-12) was “Not Active” and the Activity (PC-12 [2]) was “inactive”.
`CC(=O)OC[C@]1(O)C[C@]23CC[C@@H]4C(C)(C)C(=O)CC[C@@]4(C)[C@@H]2CC[C@@H]1C3` was tested, and the EC50 (PC-12 [1]; [3]) was 11 µM.
